Test results as given in ChEMBL document CHEMBL1134762, “Synthesis and antibacterial evaluation of certain quinolone derivatives” (2001).
≈ marks a conversion by molar mass, not a printed value.

Assays:
Assay type in all cases: functional
[1] = system: Staphylococcus aureus; assay: Antibacterial activity against methicillin-resistant Staphylococcus aureus
In short: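 Broth dilution MIC against MRSA in Mueller-Hinton broth with 1-5 × 10^5 CFU/mL inoculum. Compounds were serially diluted in DMSO (final DMSO 1%, top concentration 300 µM) and incubated 20-72 h at 37 °C. MIC was read by visual turbidity or microscopy. Vehicle and reference agents served as controls; run in duplicate.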

[2] = system: Streptococcus pneumoniae; assay: Antibacterial activity tested against ampicillin and erythromycin-resistant Streptococcus pneumoniae
In short: (§1)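 Broth MIC against clinical isolates (S. pneumoniae, VRE E. faecalis) in tryptic soy broth with 7% calf serum, inoculum 1-5 × 10^5 CFU/mL. DMSO serial dilutions gave 1% final DMSO and a 300 µM highest concentration. Plates were incubated 20-72 h at 37 °C and read by turbidity or microscopy. Vehicle and reference controls were included; run in duplicate.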

[3] = system: Enterococcus faecalis; assay: Antibacterial activity tested against vancomycin-resistant Enterococcus faecalis; in short: as §1

Structure (SMILES) | MIC [1] [µM] | MIC [2] [µM] | MIC [3] [µM]
CCn1cc(C(=O)O)c(=O)c2cc(F)c(N3CCN(CC(=O)c4ccc(OC)cc4)CC3)c(F)c21 | 0.62 (≈ 0.301 µg/mL) | > 200 | > 200
COc1ccc(C(=O)CN2CCN(c3cc4c(cc3F)c(=O)c(C(=O)O)cn4-c3ccc([N+](=O)[O-])cc3)CC2)cc1 | 5.58 (≈ 3.13 µg/mL) | > 200 | > 200
CCn1cc(C(=O)O)c(=O)c2cc(F)c(N3CCN(C/C(=N\O)c4ccc(Cl)cc4)CC3)cc21 | > 200 | > 200 | > 200
CCn1cc(C(=O)O)c(=O)c2cc(F)c(N3CCNCC3)cc21 [NORFLOXACIN] | 4.89 (≈ 1.56 µg/mL) | 19.6 (≈ 6.26 µg/mL) | 9.8 (≈ 3.13 µg/mL)
CCn1cc(C(=O)O)c(=O)c2cc(F)c(N3CCN(C/C(=N\O)c4ccc(F)cc4)CC3)cc21 | 2.13 (≈ 1 µg/mL) | > 200 | > 200
CCn1cc(C(=O)O)c(=O)c2cc(F)c(N3CCN(CC(=O)c4ccc(OC)cc4)CC3)cc21 | 6.7 (≈ 3.13 µg/mL) | > 200 | > 200
O=C(O)c1cn(-c2ccc([N+](=O)[O-])cc2F)c2cc(N3CCNCC3)c(F)cc2c1=O | 7.27 (≈ 3.13 µg/mL) | 0.46 (≈ 0.198 µg/mL) | 29 (≈ 12.5 µg/mL)
CCn1cc(C(=O)O)c(=O)c2cc(F)c(N3CCN(C/C(=N\O)c4ccc(F)cc4)CC3)c(F)c21 | 0.61 (≈ 0.298 µg/mL) | 6.14 (≈ 3 µg/mL) | 2.05 (≈ 1 µg/mL)
COc1ccc(/C(CN2CCN(c3cc4c(cc3F)c(=O)c(C(=O)O)cn4-c3ccc(N)cc3F)CC2)=N/O)cc1 | 0.53 (≈ 0.299 µg/mL) | 1.77 (≈ 0.998 µg/mL) | 5.32 (≈ 3 µg/mL)
CCn1cc(C(=O)O)c(=O)c2cc(F)c(N3CCN(C/C(=N\O)c4ccccc4)CC3)cc21 | 0.44 (≈ 0.199 µg/mL) | > 200 | > 200
CCn1cc(C(=O)O)c(=O)c2cc(F)c(N3CCN(CC(=O)c4ccccc4)CC3)c(F)c21 | 1.71 (≈ 0.779 µg/mL) | 13.7 (≈ 6.24 µg/mL) | 13.7 (≈ 6.24 µg/mL)
COc1ccc(/C(CN2CCN(c3cc4c(cc3F)c(=O)c(C(=O)O)cn4-c3ccc([N+](=O)[O-])cc3)CC2)=N/O)cc1 | 1.36 (≈ 0.783 µg/mL) | 10.9 (≈ 6.27 µg/mL) | 21.7 (≈ 12.5 µg/mL)
CCn1cc(C(=O)O)c(=O)c2cc(F)c(N3CCN(CC(=O)c4ccc(Cl)cc4)CC3)cc21 | > 200 | > 200 | > 200
O=C(CN1CCN(c2cc3c(cc2F)c(=O)c(C(=O)O)cn3-c2ccc([N+](=O)[O-])cc2)CC1)c1ccc(F)cc1 | > 200 | > 200 | > 200
CCn1cc(C(=O)O)c(=O)c2cc(F)c(N3CCN(C/C(=N\OC)c4ccc(Cl)cc4)CC3)cc21 |  | > 200 | > 200
CCn1cc(C(=O)O)c(=O)c2cc(F)c(N3CCN(C/C(=N\O)c4ccc(OC)cc4)CC3)cc21 | 0.41 (≈ 0.198 µg/mL) | 13 (≈ 6.27 µg/mL) | 3.23 (≈ 1.56 µg/mL)
CCn1cc(C(=O)O)c(=O)c2cc(F)c(N3CCN(C/C(=N/N=C(/N)S)c4ccccc4)CC3)c(F)c21 | 0.74 (≈ 0.391 µg/mL) | > 200 | > 200

Structure (SMILES) | MIC [1] [µM] | MIC [2] [µM] | MIC [3] [µM]
CCn1cc(C(=O)O)c(=O)c2cc(F)c(N3CCN(C/C(=N\O)c4ccc(Cl)cc4)CC3)c(F)c21 | 0.59 (≈ 0.298 µg/mL) | 19.8 (≈ 10 µg/mL) | 19.8 (≈ 10 µg/mL)
CCn1cc(C(=O)O)c(=O)c2cc(F)c(N3CCN(C/C(=N\O)c4ccc(OC)cc4)CC3)c(F)c21 | 0.2 (≈ 0.1 µg/mL) | 6.25 (≈ 3.13 µg/mL) | 3.12 (≈ 1.56 µg/mL)
CCn1cc(C(=O)O)c(=O)c2cc(F)c(N3CCN(C/C(=N\OC)c4ccc(OC)cc4)CC3)cc21 | 1.57 (≈ 0.78 µg/mL) | 12.6 (≈ 6.26 µg/mL) | 12.6 (≈ 6.26 µg/mL)
CCn1cc(C(=O)O)c(=O)c2cc(F)c(N3CCN(C/C(=N/NC(N)=O)c4ccccc4)CC3)cc21 | 3.15 (≈ 1.56 µg/mL) | 25.3 (≈ 12.5 µg/mL) | 25.3 (≈ 12.5 µg/mL)
CCn1cc(C(=O)O)c(=O)c2cc(F)c(N3CCN(C/C(=N/N=C(/N)S)c4ccccc4)CC3)cc21 | 1.53 (≈ 0.781 µg/mL) | 24.5 (≈ 12.5 µg/mL) | 12.2 (≈ 6.23 µg/mL)
CCn1cc(C(=O)O)c(=O)c2cc(F)c(N3CCN(C/C(=N/NC(N)=O)c4ccccc4)CC3)c(F)c21 | 0.39 (≈ 0.2 µg/mL) | 6.11 (≈ 3.13 µg/mL) | 6.11 (≈ 3.13 µg/mL)
CCn1cc(C(=O)O)c(=O)c2cc(F)c(N3CCN(C/C(=N\OC)c4ccc(Cl)cc4)CC3)c(F)c21 | > 200 | > 200 | > 200
CCn1cc(C(=O)O)c(=O)c2cc(F)c(N3CCN(CC(=O)c4ccc(F)cc4)CC3)cc21 | 6.87 (≈ 3.13 µg/mL) | > 200 | > 200
Nc1ccc(-n2cc(C(=O)O)c(=O)c3cc(F)c(N4CCNCC4)cc32)c(F)c1 | 0.97 (≈ 0.388 µg/mL) | 3.9 (≈ 1.56 µg/mL) | 15.6 (≈ 6.25 µg/mL)
COc1ccc(C(=O)CN2CCN(c3cc4c(cc3F)c(=O)c(C(=O)O)cn4-c3ccc([N+](=O)[O-])cc3F)CC2)cc1 | 2.7 (≈ 1.56 µg/mL) | 5.41 (≈ 3.13 µg/mL) | 43.2 (≈ 25 µg/mL)
COc1ccc(/C(CN2CCN(c3cc4c(cc3F)c(=O)c(C(=O)O)cn4-c3ccc([N+](=O)[O-])cc3F)CC2)=N/O)cc1 | 0.34 (≈ 0.202 µg/mL) | 1.31 (≈ 0.778 µg/mL) | 5.27 (≈ 3.13 µg/mL)
CCn1cc(C(=O)O)c(=O)c2cc(F)c(N3CCNCC3)c(F)c21 | 2.31 (≈ 0.779 µg/mL) | 18.5 (≈ 6.24 µg/mL) | 18.5 (≈ 6.24 µg/mL)
CCn1cc(C(=O)O)c(=O)c2cc(F)c(N3CCN(C/C(=N\N)c4ccc(F)cc4)CC3)cc21 | 1.66 (≈ 0.779 µg/mL) | 26.6 (≈ 12.5 µg/mL) | 26.6 (≈ 12.5 µg/mL)
O=C(O)c1cn(-c2ccc([N+](=O)[O-])cc2)c2cc(N3CCN(C/C(=N\O)c4ccc(F)cc4)CC3)c(F)cc2c1=O | > 200 | > 200 | > 200
CCn1cc(C(=O)O)c(=O)c2cc(F)c(N3CCN(CC(=O)c4ccccc4)CC3)cc21 | 7.15 (≈ 3.13 µg/mL) | > 200 | > 200
COc1ccc(C(=O)CN2CCN(c3cc4c(cc3F)c(=O)c(C(=O)O)cn4-c3ccc(N)cc3F)CC2)cc1 | 0.55 (≈ 0.302 µg/mL) | 1.82 (≈ 0.998 µg/mL) | 5.47 (≈ 3 µg/mL)
